Legend:
[1] = target: T1, Estrogen receptor (Homo sapiens, UniProt P03372); assay: Antagonist activity at ERalpha in human MCF7:WS8 cells incubated for 18 hrs by dual luciferase reporter gene assay relative to control; type: cell-based
T1 sequence (P03372 whole entry): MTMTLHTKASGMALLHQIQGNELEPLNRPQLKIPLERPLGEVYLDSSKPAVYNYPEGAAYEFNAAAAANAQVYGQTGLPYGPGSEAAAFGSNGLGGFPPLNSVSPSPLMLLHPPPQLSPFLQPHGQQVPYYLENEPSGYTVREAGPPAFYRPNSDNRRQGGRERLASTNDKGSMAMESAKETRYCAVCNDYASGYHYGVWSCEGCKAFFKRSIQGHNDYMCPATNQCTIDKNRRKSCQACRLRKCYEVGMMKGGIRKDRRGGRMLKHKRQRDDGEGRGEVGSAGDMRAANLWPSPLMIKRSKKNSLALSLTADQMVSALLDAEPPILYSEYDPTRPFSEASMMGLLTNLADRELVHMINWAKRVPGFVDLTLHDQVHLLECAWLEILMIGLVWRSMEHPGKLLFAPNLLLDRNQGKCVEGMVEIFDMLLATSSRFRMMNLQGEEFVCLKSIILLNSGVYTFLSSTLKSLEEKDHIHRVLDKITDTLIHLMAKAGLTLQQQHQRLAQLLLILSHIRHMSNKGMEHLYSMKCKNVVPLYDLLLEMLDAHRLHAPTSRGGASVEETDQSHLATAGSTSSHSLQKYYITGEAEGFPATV
In short: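 MCF7:WS8 cells were estrogen-deprived for 3 days (phenol red-free RPMI, stripped FBS), then plated and grown 24 h. They were co-transfected for 6 h with a 3×vitellogenin ERE-firefly luciferase plasmid and a pRL-TK Renilla plasmid. Compounds were given in competition with 1 nM E2 for 18 h, then dual luciferase was read.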

[2] = target: T2, Estrogen receptor (Homo sapiens) (UniProt P03372); assay: Inhibition of ERalpha in human MCF7:WS8 cells assessed as increase in degradation of ERalpha incubated for 24 hrs by In-Cell Western assay relative to control; type: cell-based
T2 sequence (whole entry): T1 sequence (P03372 whole entry)
In short: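 MCF7:WS8 cells were estrogen-stripped for 2 days and plated at 2.5 × 10^4 per well. After 48 h they were treated for 24 h. ERα was detected by in-cell western (H10 antibody), with signal normalized to CellTag 700.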

[3] = Antiproliferative activity against human MCF7:WS8 cells assessed as reduction in cell viability incubated for 5 days by Hoechst 33258 dye based assay relative to control; type: functional; conditions: MCF7:WS8, 120 h
In short: (§1)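 Cells were seeded at 5000 per well; MCF7:WS8 had been estrogen-stripped for 2 days first. Compounds were serially diluted in DMSO, with 0.01% DMSO as vehicle. The medium was removed on day 5 (MCF7:WS8) or day 7 (MCF7:5C), and cells were lysed by freezing at −80 °C overnight. DNA was measured by Hoechst 33258 fluorescence. Maximum efficacy was normalized to vehicle (0%) and no cells (100%); at least three biological replicates.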

[4] = cells; conditions: Homo sapiens, MCF7:5C, 168 h
[5] = target: T1, Estrogen receptor; assay: Inhibition of ERalpha in human MCF7:WS8 cells assessed as increase in degradation of ERalpha incubated for 24 hrs by In-Cell Western assay; type: cell-based
In short: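 MCF7:WS8 cells were estrogen-stripped for 2 days and plated at 2.5 × 10^4 per well. ERα was detected by in-cell western (H10 antibody), with signal normalized to CellTag 700.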

[6] = Antiproliferative activity against human MCF7:WS8 cells assessed as reduction in cell viability incubated for 5 days by Hoechst 33258 dye based assay; type: functional; conditions: MCF7:WS8, 120 h; in short: as §1
[7] = Antiproliferative activity against human MCF7:5C cells assessed as reduction in cell viability incubated for 7 days by Hoechst 33258 dye based assay relative to control; type: functional; conditions: 168 h; in short: as §1

Cc1ccccc1C(=O)c1sc2cc(O)ccc2c1Oc1ccc(OCCN2CC(C)C2)cc1
IC50 [1]: 1.9 nM | Efficacy [2]: 81% | Emax [3]: 69% | IC50 ([4]; read-out: pIC50 (converted)): 0.263 nM | IC50 [5]: 0.257 nM | IC50 [6]: 0.0417 nM | Emax [7]: 48%

Cc1cc(F)ccc1C(=O)c1sc2cc(O)ccc2c1Oc1ccc(OC2CN(CCCF)C2)cc1
IC50 [1]: 5.2 nM | Efficacy [2]: 95% | Emax [3]: 69% | IC50 ([4]; read-out: pIC50 (converted)): 0.117 nM | IC50 [5]: 9.33 nM | IC50 [6]: 0.17 nM | Emax [7]: 45%

Cc1ccc(C(=O)c2sc3cc(O)ccc3c2Oc2ccc(OCCN3CC(CF)C3)cc2)c(C)c1
IC50 [1]: 7.4 nM | Efficacy [2]: 83% | Emax [3]: 68% | IC50 ([4]; read-out: pIC50 (converted)): 0.38 nM | IC50 [5]: 1.45 nM | IC50 [6]: 0.155 nM | Emax [7]: 42%

Cc1ccccc1C(=O)c1sc2cc(O)ccc2c1Oc1ccc(OCCN2CC(CF)C2)cc1
IC50 [1]: 1.5 nM | Efficacy [2]: 92% | Emax [3]: 72% | IC50 ([4]; read-out: pIC50 (converted)): 0.955 nM | IC50 [5]: 0.955 nM | IC50 [6]: 1.07 nM | Emax [7]: 40%

Cc1ccccc1C(=O)c1sc2cc(O)ccc2c1Oc1ccc(OCCN2CC[C@@H](CF)C2)cc1
Efficacy [2]: 84% | Emax [3]: 85% | IC50 ([4]; read-out: pIC50 (converted)): 0.0871 nM | IC50 [5]: 10.5 nM | IC50 [6]: 0.0126 nM | Emax [7]: 67%

O=C(c1ccccc1)c1sc2cc(O)ccc2c1Oc1ccc(OC2CN(CCCF)C2)cc1
IC50 [1]: 0.5 nM | Efficacy [2]: 88% | Emax [3]: 67% | IC50 ([4]; read-out: pIC50 (converted)): 0.162 nM | IC50 [5]: 0.708 nM | IC50 [6]: 0.288 nM | Emax [7]: 41%

Cc1cc(O)ccc1C(=O)c1sc2cc(O)ccc2c1Oc1ccc(OCCN2CC(CF)C2)cc1
IC50 [1]: 14 nM | Efficacy [2]: 90% | Emax [3]: 78% | IC50 ([4]; read-out: pIC50 (converted)): 0.12 nM | IC50 [5]: 5.13 nM | IC50 [6]: 0.575 nM | Emax [7]: 36%

O=C(c1ccc(O)cc1)c1sc2cc(O)ccc2c1Oc1ccc(OCCN2CC(CF)C2)cc1
IC50 [1]: 64 nM | Efficacy [2]: 47% | Emax [3]: 73% | IC50 [4]: > 100 nM | IC50 [5]: 8.13 nM | IC50 [6]: 0.708 nM

Cc1ccccc1C(=O)c1sc2cc(O)ccc2c1Oc1ccc(OCCN2CCC2)cc1
Efficacy [2]: 37% | Emax [3]: 70% | IC50 ([4]; read-out: pIC50 (converted)): 1.29 nM | IC50 [5]: 1.91 nM | IC50 [6]: 0.912 nM | Emax [7]: 31%

Cc1cc(F)cc(C)c1C(=O)c1sc2cc(O)ccc2c1Oc1ccc(OC2CN(C3CC3)C2)cc1
IC50 [1]: 11 nM | Efficacy [2]: 51% | Emax [3]: 62% | IC50 ([4]; read-out: pIC50 (converted)): 0.141 nM | IC50 [5]: 5.89 nM | IC50 [6]: 0.0631 nM | Emax [7]: 16%

O=C(c1ccccc1)c1sc2cc(O)ccc2c1Oc1ccc(OCCN2CC(CF)C2)cc1
IC50 [1]: 4.3 nM | Efficacy [2]: 85% | Emax [3]: 64% | IC50 ([4]; read-out: pIC50 (converted)): 0.263 nM | IC50 [5]: 1.02 nM | IC50 [6]: 0.174 nM | Emax [7]: 48%

O=C(c1cccc(F)c1)c1sc2cc(O)ccc2c1Oc1ccc(OC2CN(CCCF)C2)cc1
Emax [3]: 70% | IC50 ([4]; read-out: pIC50 (converted)): 0.182 nM | IC50 [6]: 0.141 nM

O=C(c1cccc(F)c1)c1sc2cc(O)ccc2c1Oc1ccc(OCCN2CC(CF)C2)cc1
Emax [3]: 78% | IC50 ([4]; read-out: pIC50 (converted)): 0.295 nM | IC50 [6]: 0.229 nM | Emax [7]: 36%

Cc1cc(F)cc(C)c1C(=O)c1sc2cc(O)ccc2c1Oc1ccc(OCCN2CC[C@H](CF)C2)cc1
Efficacy [2]: 42% | Emax [3]: 70% | IC50 ([4]; read-out: pIC50 (converted)): 1 nM | IC50 [5]: 3.02 nM | IC50 [6]: 0.407 nM | Emax [7]: 42%

Cc1cc(F)ccc1C(=O)c1sc2cc(O)ccc2c1Oc1ccc(OCCN2CC(CF)C2)cc1
IC50 [1]: 2.7 nM | Efficacy [2]: 95% | Emax [3]: 77% | IC50 ([4]; read-out: pIC50 (converted)): 0.363 nM | IC50 [5]: 3.63 nM | IC50 [6]: 0.251 nM | Emax [7]: 52%

From ChEMBL document CHEMBL4354825, “Design and Synthesis of Basic Selective Estrogen Receptor Degraders for Endocrine Therapy Resistant Breast Cancer” (J Med Chem, 2019)
